Assay results of several laboratories.
Compare with care: the assays were run in different laboratories.
SLK: STE20-like serine/threonine-protein kinase (SLK, Homo sapiens, UniProt Q9H2G2)
MINK1: Misshapen-like kinase 1 (MINK1, Homo sapiens, UniProt Q8N4C8)
SLC22A11: Solute carrier family 22 member 11 (SLC22A11, Homo sapiens, UniProt Q9NSA0)

C1=C/COCc2cc(ccc2OCCN2CCCC2)Nc2nccc(n2)-c2cccc(c2)COC/1
remaining binding (Tyrosine-protein kinase ABL1 (ABL1, Homo sapiens, UniProt P00519, T315I); binding; 0.1 µM): 13%

Cc1cc(O)c(-c2ccc([C@@H](C)CN(C)C)cc2)c2c1[nH]c(=O)c1sccc12
inhibition (Receptor-interacting serine/threonine-protein kinase 4 (RIPK4, Homo sapiens, UniProt P57078); enzyme activity, inhibitor; 0.1 µM): 0.327%

Cc1cc(S(=O)(=O)N[C@H]2CC[C@H](CN3CCN(c4ccc(C5CCC(=O)NC5=O)cc4F)CC3)CC2)ccc1Nc1ncc(C(F)(F)F)c(N2CCC[C@](C)(O)C2)n1 (stereo partly drawn)
remaining binding (SLK; binding, competition with immobilised ligand; 1 µM): 55%

CCCCC(=O)Nc1ccc(-c2ccc3ncn(CCC)c(=O)c3c2)cn1
remaining binding (MINK1; binding, competition with immobilised ligand; 0.5 µM): 99%

C[C@]1(O)CCCN(c2nc(Nc3ccc(S(=O)(=O)N[C@H]4CC[C@H](CN5CCN(c6ccc(C7CCC(=O)NC7=O)cc6F)CC5)CC4)cc3F)ncc2C(F)(F)F)C1 (stereo partly drawn)
remaining binding (SLK; binding, competition with immobilised ligand; 1 µM): 34%

COc1ccc2oc(-c3ccc4nc(N)oc4c3)c/c(=N\c3ccccc3NC(=O)CCN)c2c1
remaining binding (MINK1; binding; 1 µM): 103%

CCCCNc1ccc(C(=O)OCCN(C)C)cc1
inhibition (SLC22A11; transporter uptake, inhibitor; 25 µM): 80.3%

C#Cc1cc(-c2cc(Nc3nc(N[C@@H](C)c4ccc(F)cn4)ncc3Cl)n[nH]2)ccc1C=O
inhibition (MINK1; enzyme activity, inhibitor; 0.2 µM): 55.9%

CC(=O)Oc1ccccc1C(=O)Nc1ncc([N+](=O)[O-])s1
inhibition (SLC22A11; transporter uptake, inhibitor; 25 µM): 76.5%

Cc1cc(F)cc2c(CCC(=O)N[C@@H]3C(=O)NC[C@H]3O)c(-c3ccc(F)cc3)[nH]c12
inhibition (Alpha-2A adrenergic receptor (ADRA2A, Homo sapiens, UniProt P08913); cell-free assay; 10 µM): 26%

CCCc1nc2c(C)cc(-c3nc4ccccc4n3C)cc2n1Cc1ccc(-c2ccccc2C(=O)O)cc1
inhibition (SLC22A11; transporter uptake, inhibitor; 25 µM): 90.2%

NC/C(=C\F)COc1cccc(Cn2c(=S)[nH]c(=O)c3[nH]cnc32)c1
inhibition (Diamine oxidase [copper-containing] (AOC1, Homo sapiens, UniProt P19801); enzyme activity, inhibitor; 200 pM): 3.14%

C[C@@H]1CC(=O)NN=C1c1ccc(NN=C(C#N)C#N)cc1
inhibition (SLC22A11; transporter uptake, inhibitor; 25 µM): 76.1%

CNS(=O)(=O)c1ccc(Nc2ncc(C(F)(F)F)c(N3CCC[C@](C)(O)C3)n2)c(C)c1
remaining binding (Serine/threonine-protein kinase RIO1 (RIOK1, Homo sapiens, UniProt Q9BRS2); binding, competition with immobilised ligand; 1 µM): 99%

CCCCC1C(=O)N(c2ccccc2)N(c2ccccc2)C1=O
inhibition (SLC22A11; transporter uptake, inhibitor; 25 µM): 82.7%

O=C(ON1C(=O)CCC1=O)c1cc(C(F)(F)F)cc(C(F)(F)F)c1
kinact/KI (CD209 antigen (CD209, Homo sapiens, UniProt Q9NNX6); cell-free assay, inhibitor; pH 7.4): 91.7 M⁻¹ s⁻¹

CC(C)n1c(/C=C/C(O)CC(O)CC(=O)O)c(-c2ccc(F)cc2)c2ccccc21 (stereo not drawn)
inhibition (SLC22A11; transporter uptake, inhibitor; 25 µM): 82%

CCN1/C(=C/C(C)=O)Sc2ccc(F)cc21
inhibition (5-hydroxytryptamine receptor 3A (HTR3A, Homo sapiens, UniProt P46098); ligand displacement, radioligand; 10 µM): 0%
